Assay outcomes (PubChem BioAssay)
Rows were chosen to be rich in hits. Some 1.8% of all compounds tested hit in one or more screens of this group.
NPY Y2 blocker = antagonists of human neuropeptide Y receptor Y2 | NPY-Y2 expressing cells, antagonist mode | P49146 | inhibition, % at 2.7 µM | 140,000 compounds, 0.99% hits; in the data active means inhibition above about 17%
NPY1 pot ag = potentiators or agonists of human neuropeptide Y receptor Y1 | P25929 | NPY-Y1 expressing cells, potentiator/agonist activation | activation, % at 3.6 µM | 220,000 compounds, 0.37% hits | AID 1304; in the data active means activation above about 33%, passing the limit was not always enough;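 further: cells stimulated with NPY at EC10 then isoproterenol at EC100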
Target sequence (P25929 whole entry, looked up): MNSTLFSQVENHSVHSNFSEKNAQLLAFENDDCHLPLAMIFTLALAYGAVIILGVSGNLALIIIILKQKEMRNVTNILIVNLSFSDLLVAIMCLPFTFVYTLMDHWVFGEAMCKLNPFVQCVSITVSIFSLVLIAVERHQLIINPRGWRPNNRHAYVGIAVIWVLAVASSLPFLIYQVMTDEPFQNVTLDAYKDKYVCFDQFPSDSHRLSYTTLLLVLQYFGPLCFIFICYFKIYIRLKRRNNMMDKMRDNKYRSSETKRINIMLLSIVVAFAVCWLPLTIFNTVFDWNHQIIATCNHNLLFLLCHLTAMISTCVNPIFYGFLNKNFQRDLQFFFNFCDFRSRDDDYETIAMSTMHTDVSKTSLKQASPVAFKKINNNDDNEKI
NPY Y1 blocker = NPY-Y1 (human) receptor antagonism; P25929; HEK293-CNG Y1 cells, membrane potential fluorescence; NPY at EC95, then isoproterenol; inhibition, % at 3.6 µM; 200,000 compounds, 1% hits;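 active means inhibition above the campaign mean inhibition of all tested compounds plus 3 SD, cut at about 20% in these data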
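Material: HEK293 Y1/CNG channel cell line | Also added: NPY (25 nM), isoproterenol (1 µM), Ro 20-1724 (25 µM) | Compound: One concentration, 3.6 µM, in 0.4% DMSO | Schedule: 3 h dye uptake, 1 h room-temperature compound, 45 min post-isoproterenol | Signal: Membrane-potential fluorescent dye readout | Read-out: % inhibition of NPY effect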
NPY-Y2 PAM-ag = human NPY-Y2 potentiation or agonism, primary screen. P49146. cells expressing NPY-Y2, potentiator/agonist read-out. activation, % at 3.6 µM. 220,000 compounds, 0.45% hits; in the data active means activation above about 27%;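 further: cells stimulated with NPY near EC25 plus isoproterenol at EC100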
Large screens that a line does not name were inactive.

Cc1ccc(C)c(N2CCN(c3nc4ccccc4c(=O)n3Cc3ccccc3)CC2)c1	NPY Y2 blocker 28.1, NPY Y1 blocker 30.1
O=C(O)c1ccccc1C(=O)Nc1ccc(-n2ccc(C(F)(F)F)n2)cc1	none (no result: NPY Y2 blocker, NPY Y1 blocker)
CCn1cc(C(=O)NCCCOC(C)C)c2cc(OC)c(OC)cc2c1=O	none
O=C(Nc1cc(C(=O)N2CCCC2)ccc1N1CCCC1)c1ccccc1F	NPY1 pot ag 44.3, NPY-Y2 PAM-ag 39.4
CCOc1ccc2nc(NC(=O)/C=C/c3ccc4c(c3)OCO4)sc2c1	none
Cc1c(C(=O)c2no[n+]([O-])c2C(=O)c2cnn(C)c2C)cnn1C	none
CCCCn1c(NCc2ccc3c(c2)OCO3)nc2ccccc21	NPY Y1 blocker 20.1
CCCCCC1CCC(C(=O)O)CC1 (stereo unspecified)	NPY Y1 blocker 26
COc1cc2c(cc1OC)-c1cc(Nc3ccccc3)nc(=O)n1CC2	none (no result: NPY Y2 blocker, NPY Y1 blocker)
Fc1ccc2nc(N3CCCC3)sc2c1	none (no result: NPY Y2 blocker)
Cc1ccc(OCC(O)Cn2c(=N)n(CCN3CCCCC3)c3ccccc32)cc1 (stereo unspecified)	NPY Y2 blocker 46, NPY Y1 blocker 62
Clc1ccc(COn2c(-c3ccc(Cl)cc3)nc3ccccc32)cc1	NPY Y2 blocker 61.2, NPY Y1 blocker 84.2
CCOC(=O)C1C(=O)Oc2ccc3ccccc3c2C1C1CCOC1=O (stereo unspecified)	none
CC(COC(=O)c1ccccc1)(COC(=O)c1ccccc1)/[N+]([O-])=C/c1ccccc1	NPY Y2 blocker 18.3, NPY Y1 blocker 21.3
c1cncc(CSc2ccc(-c3ccc4c(c3)OCO4)nn2)c1	none (no result: NPY Y2 blocker)
CC(=O)N1CCN(CC(=O)Nc2c(Cl)cccc2Cl)CC1	none
Cc1ccc(Cn2c(=N)n(CC(O)c3ccco3)c3ccccc32)cc1 (stereo unspecified)	NPY Y2 blocker 23
COc1ccc(-c2nc(C#N)c(NCc3ccc(F)cc3)o2)cc1OC	NPY Y2 blocker 23.6, NPY Y1 blocker 24.2
COc1ccccc1CC(=O)Nc1ccc(-c2noc(COc3cccc(C)c3C)n2)cc1	NPY Y2 blocker 22, NPY Y1 blocker 33
COC(=O)[C@@H]1C(c2c(OC)cc(OC)cc2OC)=NO[C@H]1C(=O)OC	NPY1 pot ag 55.9, NPY-Y2 PAM-ag 42.1
COc1ccccc1-n1cc(-c2ccc([N+](=O)[O-])cc2)[nH]c1=S	none (no result: NPY Y2 blocker, NPY Y1 blocker)
Cc1ccc(Nc2nc(N)nc(CC#N)n2)cc1	none
CN1C(=O)C2(C(C#N)=C(N)Oc3n[nH]c(-c4ccc(Cl)cc4)c32)c2ccccc21 (stereo unspecified)	NPY1 pot ag 40.0, NPY-Y2 PAM-ag 42.8
COc1cc2c(cc1OC)-c1cc(N3CCCc4ccccc43)nc(=O)n1CC2	NPY Y2 blocker 136, NPY Y1 blocker 123
CC(=O)Nc1nonc1-c1nc2ccccc2n1CCC(C)C	NPY Y2 blocker 17.8, NPY Y1 blocker 42.8
CC(C)c1ccc2oc(-c3ccc(NC(=O)c4ncn[nH]4)cc3)nc2c1	none
O=C(NNC(=O)c1ccc(F)cc1)C(=O)N1CCCCC1	none
COc1ccc(CCNC(=O)c2ccc3ccccc3n2)cc1OC	NPY Y1 blocker 20.1 (no result: NPY Y2 blocker)
Cc1cc(NC(=O)c2c(F)cccc2F)n(-c2nc3ccccc3[nH]2)n1	none
Cc1sc2nc(SCC(=O)C(C)(C)C)n(Cc3ccco3)c(=O)c2c1C	NPY Y2 blocker 18, NPY Y1 blocker 29
Cn1c2ccccc2c2cc(C(=O)O)ccc21	none
N#Cc1c(C#N)c(O)c2ccccc2c1O	none (no result: NPY Y2 blocker, NPY Y1 blocker)
CCOC(=O)C(C)(C)N(Cc1ccc(Cl)cc1)S(=O)(=O)c1ccc(Cl)c([N+](=O)[O-])c1	NPY1 pot ag 64.8, NPY-Y2 PAM-ag 66.4
CCCN(CCC)C1=CC(=[N+]2CCCC2)CC(C)(C)C1	NPY Y2 blocker 24, NPY Y1 blocker 34
CCCCCCCCCn1c2c(c(=N)c3c1CCC3)CCC2	NPY Y2 blocker 37, NPY Y1 blocker 90
O=C(Cn1cncn1)NCc1cccc(C(F)(F)F)c1	none (no result: NPY Y2 blocker)
CC(NS(=O)(=O)c1cccc(Cl)c1)C(=O)Nc1ccc(-c2nc3ccccc3s2)cc1 (stereo unspecified)	NPY1 pot ag 55
CCOC(=O)C(C)(C)N(Cc1ccc(C)cc1)S(=O)(=O)c1ccc(Cl)c([N+](=O)[O-])c1	NPY1 pot ag 75.9, NPY-Y2 PAM-ag 50.9
O=C(O)C1CC=CCC1C(=O)N1CC=C(c2ccccc2)CC1 (stereo unspecified)	none (no result: NPY Y2 blocker)
O=C(NC1CCCCC1)C(c1ccccc1F)N(Cc1ccco1)C(=O)Cn1nnc2ccccc21 (stereo unspecified)	NPY Y2 blocker 57, NPY Y1 blocker 72
Cc1ccc(-n2ncc(C(=O)Nc3ccc(Cl)cc3)c2C2CCNCC2)cc1C	NPY Y1 blocker 20 (no result: NPY Y2 blocker)
O=C(NC1CCCCCC1)c1cc(S(=O)(=O)N2CCOCC2)ccc1N1CCCCC1	none
COc1ccc(N2CCN(c3oc(Cc4ccccc4)nc3C#N)CC2)cc1	none
Cc1ccc(OCC(O)Cn2c(=N)n(CCN3CCOCC3)c3ccccc32)cc1 (stereo unspecified)	none
Cc1ccc(NC(=S)N/N=C/c2c(C)[nH]c3ccccc23)cc1	NPY1 pot ag 51.3, NPY-Y2 PAM-ag 37.1 (no result: NPY Y2 blocker)
Cc1cccc(C)c1NC(=O)CN(C)CC(=O)Nc1ccccc1Oc1ccccc1	NPY Y1 blocker 21 (no result: NPY Y2 blocker)
O=C(c1ccc(Cl)c([N+](=O)[O-])c1)N(Cc1ccc(Cl)cc1)C1CCS(=O)(=O)C1 (stereo unspecified)	none
CCC(C)(C)n1nnnc1C(c1ccc(C)cc1)N1CCN(Cc2cccnc2)CC1 (stereo unspecified)	none
COc1ccc(C2C(C(=O)Nc3cc(OC)c(OC)c(OC)c3)c3ccccc3C(=O)N2C)cc1 (stereo unspecified)	NPY1 pot ag 37.1, NPY-Y2 PAM-ag 31.2 (no result: NPY Y2 blocker)
Cc1ccsc1/C=c1\sc2ncnn2c1=O	none
Cc1nc2ccccn2c(=O)c1CCN1CCC(C(=O)c2ccc(F)cc2)CC1	none
O=C(CCN1C(=O)/C(=C\c2ccccc2)SC1=S)NNC(=O)c1cccnc1	none
CC(=O)NC(NC(=S)Nc1ccc(N=Nc2ccccc2)cc1)C(Cl)(Cl)Cl (stereo unspecified)	NPY1 pot ag 46
CCC(C)(C)NC(=O)C(c1ccc(C)cc1)N(Cc1ccco1)C(=O)Cn1nnc2ccccc21 (stereo unspecified)	NPY Y2 blocker 61, NPY Y1 blocker 25
Cc1ccc(CN2CCC(c3cc(-c4cccs4)n[nH]3)CC2)cc1	none (no result: NPY Y2 blocker)
N#Cc1c(N)nc2c3c(sc(=N)c2c1N)NC(=O)CC3c1c(F)cccc1Cl (stereo unspecified)	none
N#Cc1c(N)nc2c3c(sc(=N)c2c1N)NC(=O)CC3c1ccccc1 (stereo unspecified)	NPY Y2 blocker 19, NPY Y1 blocker 23
CCOC(=O)CSc1nnc(-c2ccccc2OC)o1	none
Cc1nnnn1/C(=C\c1ccccc1)C(=O)OCC(=O)NC(C)(C)C	none
O=S(=O)(Nc1ncnc2sc3c(c12)CCC3)c1ccc(Cl)s1	NPY1 pot ag 51.9, NPY-Y2 PAM-ag 46.1
CCOC(=O)c1c(NC(=S)N2CCN(C)CC2)sc2c1CCN(C(=O)OCC)C2	none (no result: NPY Y2 blocker, NPY Y1 blocker)
O=C(NC1CCCCC1)C(c1ccc(F)cc1)N(Cc1ccco1)C(=O)CN1C(=O)c2ccccc2S1(=O)=O (stereo unspecified)	none
